Assay results gathered from unrelated publications.
Protocols differ between the studies behind these lines.
Target: Vascular endothelial growth factor receptor 3 (FLT4, Homo sapiens, UniProt P35916)

| Structure (SMILES) | read-out | action | method | tested at | endpoint | result |
| --- | --- | --- | --- | --- | --- | --- |
| Cc1ccc(C(=O)NCc2ccsc2)cc1C#Cc1cn(C(C)C)c2ncnc(N)c12 | enzyme activity | inhibitor | – | 1 µM | activity vs control | -1% |
| O=C(Nc1cccnn1)N1CCC(=Cc2cccc(Oc3ccc(C(F)(F)F)cn3)c2)CC1 | cell-free assay | – | competition with immobilised ligand | 1 µM | remaining binding | 80% |
| COc1cc2ncnc(Nc3ccc(Oc4ccccc4)c(C)c3C)c2cc1OC | enzyme activity | inhibitor | – | 1 µM | inhibition | 12% |
| CCOc1cc(-c2nncn2C)ccc1Nc1ncc2cc(C)nc(NCC(C)(C)C)c2n1 | enzyme activity | inhibitor | FRET | 1 µM | inhibition | 23% |
| CCCCN(CCCC)C(=O)CN1C[C@H](c2cc(OC)c3c(c2)OCO3)[C@@H](C(=O)O)[C@@H]1CC(C)(C)CCC | cell-free assay | – | competition with immobilised ligand | 1 µM | remaining binding | 100% |
| CC(C)(C)c1nc2c(s1)c1nc(N)ncc1c1ccc(NS(=O)(=O)c3c(F)cccc3F)c(F)c12 | enzyme activity | inhibitor | radiometric | 1 µM | remaining activity | 76% |
| Cc1sc(C(=O)NC2COC2)cc1-n1cc(NC(=O)Nc2c(F)cccc2Cl)cn1 | enzyme activity | inhibitor | – | 10 µM | remaining activity | 79.2% |
| O=C(O)c1cc(-c2ccc(C3CCNCC3)cc2)c2ccc(-c3ccc(C(F)(F)F)cc3)cc2c1 | cell-free assay | – | competition with immobilised ligand | 1 µM | remaining binding | 100% |
| COc1cc(Cl)c(C(=O)N[C@@H](CN[C@H]2CC[C@@H](N)CC2)Cc2ccc(C#N)cc2)cc1-c1ccc(CN[C@H](C)c2ccc(C)cc2)o1 | enzyme activity | inhibitor | – | 1 µM | remaining activity | 93% |
| CC(=O)N1CCC(c2ccc(C(=O)NC(=N)N)cc2C(F)(F)F)CC1 | cell-free assay | – | competition with immobilised ligand | 1 µM | remaining binding | 89% |
| O=C1Nc2ccc(Cl)cc2C1=Cc1cc(Cl)c(O)c(Cl)c1 | cell-free assay | – | – | 0.5 µM | remaining signal | 87.3% |
| CC(C)(O)[C@H]1CC[C@H](Nc2ccc3ncc(-c4cccc(C(F)(F)F)c4)n3n2)CC1 | enzyme activity | inhibitor | – | 1 µM | remaining activity | 83.5% |
| CC[C@H](CO)Nc1nc(NCc2ccccc2)c2ncn(C(C)C)c2n1 | cell-free assay | – | – | 0.5 µM | remaining signal | 94% |
| O=C(Nc1cnn(-c2csc(C(=O)NC3COC3)c2)c1)Nc1c(F)cccc1Cl | enzyme activity | inhibitor | – | 5 µM | remaining activity | 86.2% |
| COc1ccc(COc2ccc(Cc3cnc(N)nc3N)cc2OC)cc1 | cell-free assay | – | – | 0.5 µM | remaining signal | 105% |
| CC(C)(O)c1cncc(-c2nc3ccc(F)cc3n2C2CC2)c1 | cell-free assay | – | competition with immobilised ligand | 1 µM | remaining binding | 100% |
| CNC(=O)c1cc2c(Oc3ccc(NC(=O)C4(C(=O)Nc5ccc(F)cc5)CC4)cc3)ccnc2cc1OC | enzyme activity | inhibitor | radiometric | 1 µM | inhibition | 102% |
| CCN(CC)c1ccc(C2=NNC(=O)CC2C)cc1[N+](=O)[O-] (centres unmarked) | enzyme activity | inhibitor | – | 10 µM | remaining activity | 111% |
| COc1cc2c(Nc3ccc(Br)cc3F)ncnc2cc1OCC1CCN(C)CC1 | cell-free assay | – | – | 0.5 µM | remaining signal | 16.1% |
| C[C@@H]1CN(c2cc(-c3n[nH]c4ccc(OC5(C)CC5)cc34)ncn2)C[C@H](C)O1 | cell-free assay | – | competition with immobilised ligand | 0.1 µM | remaining binding | 100% |
